Results on five compounds are retold here after ChEMBL document CHEMBL2203013, “Strategy for Imidazotetrazine Prodrugs with Anticancer Activity Independent of MGMT and MMR” (ACS Med Chem Lett, 2012).

The structures appear in SMILES notation. pIC50: −log10 of the molar value. Calls of active or inactive are those of the source. The rule behind the calls is not given here.

In series [1] the test system is A2780/CP70. As to the kind of experiment: Cytotoxicity against MMR-deficient human A2780/CP70 cells after 5 days by MTT assay. It is filed as functional, cell-based. For orientation: Formazan colour is commonly taken as a measure of viable cells.
Series [2] relates to A2780. Briefly: Cytotoxicity against human A2780 cells after 5 days by MTT assay. It is filed as functional, cell-based.
In series [3] the test system is A2780/CP70. As to the kind of experiment: (§1) Cytotoxicity against MMR-deficient human A2780/CP70 cells after 5 days by MTT assay in presence of 10 uM MGMT inactivator Patrin2. The class given is functional, cell-based.
Series [4] relates to A2780. As to the kind of experiment: Cytotoxicity against human A2780 cells after 5 days by MTT assay in presence of 10 uM MGMT inactivator Patrin2. It is filed as functional, cell-based.
Another series relates to HT-29. Briefly: Cytotoxicity against human HT-29 cells after 5 days by MTT assay. The class given is functional, cell-based. As to conditions: for pIC50: HT-29, 120 h.
Series [5] deals with Nucleic Acid. Briefly: Binding affinity to Escherichia coli pBR322 DNA assessed as guanine-N7 alkylation on GC-rich region after 2 hrs by piperidine cleavage assay. It is filed as nucleic-acid assay.
The subject of series [6] is Nucleic Acid. Briefly: Induction of Escherichia coli pBR322 DNA alkylation assessed as formation of covalent DNA adducts after 2 hrs by Taq polymerase DNA stop assay. It is filed as nucleic-acid assay.
The test system of a further series is U-251. Briefly: Cytotoxicity against human U251 cells after 5 days by MTT assay. The class given is functional, cell-based. As to conditions: for pIC50: U-251, 120 h.
The subject of another series is DLD-1. As to the kind of experiment: Cytotoxicity against human DLD1 cells after 5 days by MTT assay. It is filed as functional, cell-based. As to conditions: for pIC50: DLD-1, 120 h.
A short description of series [7]: Prodrug conversion in citrate-phosphate buffer at pH 8 assessed as pseudo-first-order rate constant. It is filed as physicochemical. The method in brief: (§2)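 Hydrolysis in citrate-phosphate buffers at 37 °C, followed by UV absorbance at 330 nm (loss of imidazotetrazine). k′ is a pseudo-first-order rate constant (×10–5 s–1), mean ± SD of three independent determinations; t1/2 given in hours.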

Another series concerns PANC-1. As to the kind of experiment: Cytotoxicity against human PANC1 cells after 5 days by MTT assay. It is filed as functional, cell-based. As to conditions: for pIC50: PANC-1, 120 h.
A further series deals with A549. Briefly: Cytotoxicity against human A549 cells after 5 days by MTT assay. The conditions noted are these: for pIC50: A549, 120 h. It is filed as functional, cell-based.
Another series relates to HCT-116. As to the kind of experiment: Cytotoxicity against human HCT116 cells after 5 days by MTT assay. As to conditions: for pIC50: HCT-116, 120 h. The class given is functional, cell-based.
Series [8] in a line: Prodrug conversion in citrate-phosphate buffer at pH 4 assessed as pseudo-first-order rate constant. It is filed as physicochemical. A digest of the protocol:
as §2

Series [9] is described as follows: Prodrug conversion in citrate-phosphate buffer at pH 8 assessed as half life of compound. The class given is physicochemical. A digest of the protocol: as §2
Series [10] in a line: Prodrug conversion in citrate-phosphate buffer at pH 7.4 assessed as pseudo-first-order rate constant. It is filed as physicochemical. The method in brief:
as §2

A short description of series [11]: Prodrug conversion in citrate-phosphate buffer at pH 4 assessed as half life of compound. The class given is physicochemical. A digest of the protocol: as §2
The subject of series [12] is A2780. As to the kind of experiment: Ratio of IC50 for human A2780 cells to IC50 for MMR-deficient human A2780/CP70 cells in presence of 10 uM MGMT inactivator Patrin2. The class given is functional.
The nature of series [13]: Prodrug conversion in citrate-phosphate buffer at pH 7.4 assessed as half life of compound. It is filed as physicochemical. A digest of the protocol:
as §2

Series [14] is described as follows: as §1. The conditions noted are these: A2780/CP70, 120 h. It is filed as functional, cell-based.

One may read the pIC50 as −log10 of the IC50, conventionally taken in molar units.

For the compound `NC(=O)c1ncn2c(=O)n(CCCl)nnc12`, the outcome with A2780/CP70 [1], in the series on A2780 [2], with A2780/CP70 [3] and in the series on A2780 [4] was Active.

`Cc1ccc(N(CCn2nnc3c(C(N)=O)ncn3c2=O)CCn2nnc3c(C(N)=O)ncn3c2=O)cc1`: the outcome in the series with HT-29, in the series on Nucleic Acid [5], with Nucleic Acid [6], in the series on A2780/CP70 [1], in the series with U-251 and in the series with A2780 [2] was Active. In addition, the result in the series on DLD-1, with PANC-1, with A549, with HCT-116, in the series on A2780/CP70 [3] and in the series with A2780 [4] was Active. The Drug metabolism in series [7] amounted to 45.1 ×10⁻⁵ /s; in [8], 0.4 ×10⁻⁵ /s; in series [10], 14.4 ×10⁻⁵ /s. In addition, the t1/2 was 0.43 h in series [9], 48.5 h in [11] and 1.33 h in series [13]. Further, the “Ratio IC50” value in the series with A2780 [12] was determined as 5.8.

With `N[C@@H](Cc1ccc(N(CCCl)CCCl)cc1)C(=O)O` [MELPHALAN], the pIC50 with HT-29, in the series on U-251, in the series with DLD-1, in the series with PANC-1, in the series on A549 and with HCT-116 was 5.52 throughout. For the same compound, the result with Nucleic Acid [5], in the series with Nucleic Acid [6], with A2780/CP70 [1], with A2780 [2], with A2780/CP70 [3] and in the series with A2780 [4] was Active.

For `Cc1ccc(N(C)CCn2nnc3c(C(N)=O)ncn3c2=O)cc1`, the outcome in the series with HT-29, in the series with Nucleic Acid [5], in the series on Nucleic Acid [6], in the series with A2780/CP70 [1], in the series with U-251 and with A2780 [2] was Active. Further, the result in the series with DLD-1, in the series with PANC-1, in the series with A549, in the series with HCT-116, with A2780/CP70 [3] and with A2780 [4] was Active. The Drug metabolism stood at 49.5 ×10⁻⁵ /s in [7], 0.5 ×10⁻⁵ /s in series [8] and 15.2 ×10⁻⁵ /s in [10]. Moreover, the t1/2 came to 0.39 h in series [9], 41.5 h in series [11] and 1.27 h in [13]. Further, in the series on A2780 [12], the “Ratio IC50” value worked out at 2.8.

Turning to `Cn1nnc2c(C(N)=O)ncn2c1=O` [TEMOZOLOMIDE], the negative logarithm of the IC50 (pIC50) in the series on HT-29, in the series with U-251, in the series with DLD-1, in the series on PANC-1, in the series on A549 and in the series on HCT-116 was below 3.60 in each case. For the same compound, the negative logarithm of the IC50 (pIC50) in [14] is below 3.60; with A2780 [4] (A2780, 120 h) it was below 3.60. Further, the outcome in the series with A2780/CP70 [1] and in the series with A2780 [2] was Active. The Drug metabolism is 46.2 ×10⁻⁵ /s in [7], 0.1 ×10⁻⁵ /s in series [8] and 14 ×10⁻⁵ /s in [10]. Besides, the t1/2 is 0.42 h in [9], 253 h in series [11] and 1.38 h in [13]. For the same compound, the “Ratio IC50” value with A2780 [12] is above 27.
